Here are results for five molecules from article PMC6800648 (Cell chemical biology, 2019).

The target in series [1] is T1, CBX7 (Mus musculus, UniProt Q8VDS3).
T1 sequence (Q8VDS3 2-69 limits assumed): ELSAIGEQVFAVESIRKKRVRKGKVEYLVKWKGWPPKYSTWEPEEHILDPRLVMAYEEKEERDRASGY
The experiment in a line: Polycomb in-vivo Assay. It counts as cell-based.

Series [2] is described as follows: Solubility observed in the Polycomb in-vivo Assay. Particulars: above 30 mM in the Polycomb in-vivo Assay.
The test system of series [3] is canonical PRC1 complex. The experiment in a line: Chemiprecipitation. It counts as binding, human. The note with it: PC3 cell lysates, western blot. In short, it runs like this:
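PC3 cells in DMEM/F12 plus 10% FBS were grown to 80–90% confluency, trypsinised, PBS-washed twice, and lysed fresh or after flash freezing. Lysates were pulled down with biotinylated test compounds. Beads were boiled in Laemmli buffer at 95 °C for 3 min, with 1% input. Proteins were separated by SDS-PAGE and blotted to PVDF. Primary antibody overnight at 4°C; infrared secondaries (1:10,000).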
Background: In western blotting, separated proteins are transferred to a membrane and probed.

The test system of series [4] is 120 purified Kme reader domains. The series can be described thus: Chromatin-associated domain array. It counts as binding. Particulars: biotinylated ligand, fluorescently tagged streptavidin visualization.
Series [5] addresses T2, CBX2 chromodomain (residues 9–66 of NP_005180) (UniProt Q14781-1 9-66).
T2 sequence (looked up): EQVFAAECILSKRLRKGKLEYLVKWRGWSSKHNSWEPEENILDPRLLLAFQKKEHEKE
The experiment in a line: ITC. For orientation: ITC needs no label: the signal is the heat of the interaction.

Series [6] deals with T3, CDYL2 chromodomain (residues 1–75 of NP_689555) (UniProt Q8N8U2 1-75).
T3 sequence (looked up): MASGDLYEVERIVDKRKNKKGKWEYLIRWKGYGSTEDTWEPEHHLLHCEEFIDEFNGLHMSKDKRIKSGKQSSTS
The experiment in a line: ITC.

Series [7] has as its target T4, CBX6 chromodomain (residues 8–65 of NP_055107) (UniProt O95503 8-65).
T4 sequence (looked up): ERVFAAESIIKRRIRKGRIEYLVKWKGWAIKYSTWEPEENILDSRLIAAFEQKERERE
The series can be described thus: ITC.

In series [8] the target is CBX7 chromodomain (UniProt O95931 8-62). The series can be described thus: fluorescence polarization. Background: Polarisation of emitted light reports the rotation of a fluorescent probe.

Numbered stars: 1 amine (or outer) side, 2 acyl side, 3 side chain; on linkers, the order of the positions; unused ones are H or OH. Square brackets hold non-standard residues; d marks the D form. Peptide text beside a SMILES is read from it. * marks the point of attachment. NH(CH2CH2O)11C2H4NHBiotinyl = O=C(CCCC[C@@H]1SC[C@@H]2NC(=O)N[C@@H]21)NCCOCCOCCOCCOCCOCCOCCOCCOCCOCCOCCOCCN*; Lys(Me,2-norbornyl) = CN(CCCC[C@H](N)C(=O)O)C1CC2CCC1C2; X10 = CN(CCCC[C@H](N[*:1])C(=O)[*:2])C1C2CC3CC(C2)CC1C3; Benzoyl(4-tBu) = CC(C)(C)c1ccc(C(=O)*)cc1; Lys(Et2) = CCN(CC)CCCC[C@H](N)C(=O)O

Turning to `COC(=O)[C@H](CO)NC(=O)[C@H](CCCCN(C)C1C2CC3CC(C2)CC1C3)NC(=O)[C@H](CC(C)C)NC(=O)[C@H](C)NC(=O)[C@H](Cc1ccccc1)NC(=O)c1ccc(C(C)(C)C)cc1` (stereo partly drawn) [UNC6373, methyl N^6-((1S,3S,5S,7S)-adamantan-2-yl)-N^2-(4-(tert-butyl)benzoyl)-L-phenylalanyl-L-alanyl-L-leucyl-N^6-methyl-L-lysyl-L-serinate] ({Benzoyl(4-tBu)}-FAL[X10]S-OMe), the EC50 in series [1] came to 1.02 ± 0.175 µM. In addition, the “solubility in this assay” value in series [2] is reported as “markedly poor solubility”.
Take `CCN(CC)CCCC[C@H](NC(=O)[C@H](CC(C)C)NC(=O)[C@H](C)NC(=O)[C@H](Cc1ccccc1)NC(=O)c1ccc(C(C)(C)C)cc1)C(=O)N[C@@H](CO)C(=O)NCCOCCOCCOCCOCCOCCOCCOCCOCCOCCOCCOCCNC(=O)CCCC[C@@H]1SC[C@@H]2NC(=O)N[C@@H]21` [UNC4195, 4-(tert-butyl)-N-((2S,5S,8S,11S,14S)-11-(4-(diethylamino)butyl)-14-(hydroxymethyl)-8-isobutyl-5-methyl-3,6,9,12,15,53-hexaoxo-57-((3aS,4S,6aR)-2-oxohexahydro-1H-thieno[3,4-d]imidazol-4-yl)-1-phenyl-19,22,25,28,31,34,37,40,43,46,49-undecaoxa-4,7,10,13,16,52-hexaazaheptapentacontan-2-yl)benzamide, reference compound] ({Benzoyl(4-tBu)}-FAL[Lys(Et2)]S-{NH(CH2CH2O)11C2H4NHBiotinyl}): in series [3], the “pulldown of canonical PRC1 components (CBX4, CBX7, CBX8, RING1B, BMI1)” value was “we detected pulldown of CBX4, CBX7, CBX8, RING1B, and BMI1”. For the same molecule, the “selectivity profile on CADOR microarray” value in series [4] was “binding interactions were only detected for all five Polycomb CBX chromodomains and a small subset of CDY chromodomains”.
As for `CC(C)C[C@H](NC(=O)[C@H](C)NC(=O)[C@H](Cc1ccccc1)NC(=O)c1ccc(C(C)(C)C)cc1)C(=O)N[C@@H](CCCCN(C)C1CC2CCC1C2)C(=O)N[C@@H](CO)C(=O)NCCOCCOCCOCCOCCOCCOCCOCCOCCOCCOCCOCCNC(=O)CCCC[C@@H]1SC[C@@H]2NC(=O)N[C@@H]21` (stereo partly drawn) [UNC5355, N-((2S,5S,8S,11S,14S)-11-(4-(bicyclo[2.2.1]heptan-2-yl(methyl)amino)butyl)-14-(hydroxymethyl)-8-isobutyl-5-methyl-3,6,9,12,15,53-hexaoxo-57-((3aS,4S,6aR)-2-oxohexahydro-1H-thieno[3,4-d]imidazol-4-yl)-1-phenyl-19,22,25,28,31,34,37,40,43,46,49-undecaoxa-4,7,10,13,16,52-hexaazaheptapentacontan-2-yl)-4-(tert-butyl)benzamide] ({Benzoyl(4-tBu)}-FAL[Lys(Me,2-norbornyl)]S-{NH(CH2CH2O)11C2H4NHBiotinyl}), in series [3], the “pulldown of CBX2 and CBX6” value is reported as “not detected”; the “pulldown of canonical PRC1 components (CBX4, CBX7, CBX8, RING1B, BMI1)” value is “all five components previously mentioned were similarly pulled down”. Also, in series [4], the “selectivity profile on CADOR microarray” value was “binding interactions were only detected for all five Polycomb CBX chromodomains and a small subset of CDY chromodomains”.

B1: UNC4976 (peptide)
peptide: FALKS
modifications: N-terminal 4-(tert-butyl)benzoyl cap on Phe1; Lys4 is N6-(bicyclo[2.2.1]heptan-2-yl)-N6-methyl-L-lysine (N6-methyl-N6-norbornyl lysine); C-terminal methyl ester on Ser5
In the case of B1, the “fold selectivity for CBX4/7 over CBX2” value in series [5] amounted to 28 fold. Moreover, the “fold selectivity for CBX4/7 over CDYL2” value in series [6] is 8 fold. In series [7], the “fold selectivity for CBX4/7 over CBX6” value worked out at 9 fold.
UGGAGUUGCGUUCCA (structured_RNA) [FAM-ANRIL-RNA (ANRIL Loop C) FP probe]: the binding signal in series [8] was 4 fold affinity (alpha).

One may read the EC50 as the concentration needed to bring the measured effect to its halfway point. Read a low EC50 as a more potent agent.
